Test [1] concerns HCT-116. As to the kind of experiment: Synergistic antiproliferative activity against human HCT116 cells assessed as combination index at 0.32 uM after 48 hrs in presence of 3.2 uM laxaphycin A by MTT assay. It is filed as functional. In general terms: Tetrazolium dyes change colour on reduction, which living cells bring about.
The test system of test [2] is HCT-116. As to the kind of experiment: Synergistic antiproliferative activity against human HCT116 cells assessed as combination index at 0.32 uM after 48 hrs in presence of 10 uM laxaphycin A by MTT assay. It is filed as functional.
Test [3] has as its system HCT-116. Nature of the test: Synergistic antiproliferative activity against human HCT116 cells assessed as combination index at 1 uM after 48 hrs in presence of 32 uM laxaphycin A by MTT assay. It is filed as functional.
Test [4] deals with HCT-116. Nature of the test: Synergistic antiproliferative activity against human HCT116 cells assessed as combination index at 3.2 uM after 48 hrs in presence of 32 uM laxaphycin A by MTT assay. It is filed as functional.
Test [5] relates to HCT-116. Nature of the test: Synergistic antiproliferative activity against human HCT116 cells assessed as combination index at 32 uM after 48 hrs in presence of 320 uM laxaphycin A by MTT assay. It is filed as functional.
The test system of test [6] is HCT-116. As to the kind of experiment: Synergistic antiproliferative activity against human HCT116 cells assessed as combination index at 0.1 uM after 48 hrs in presence of 1 uM laxaphycin A by MTT assay. It is filed as functional.
Test [7] relates to HCT-116. As to the kind of experiment: Synergistic antiproliferative activity against human HCT116 cells assessed as combination index at 0.1 uM after 48 hrs in presence of 3.2 uM laxaphycin A by MTT assay. It is filed as functional.
Test [8] deals with HCT-116. Nature of the test: Synergistic antiproliferative activity against human HCT116 cells assessed as combination index at 0.032 uM after 48 hrs in presence of 1 uM laxaphycin A by MTT assay. It is filed as functional.
The subject of test [9] is HCT-116. As to the kind of experiment: Antiproliferative activity against human HCT116 cells after 48 hrs by MTT assay. As to conditions: HCT-116, 48 h. It is filed as functional, cell-based. The essentials:
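HCT116 cells grown in DMEM with 10% FBS at 37 °C under 5% CO2. 10,000 cells per well were seeded and treated 24 h later with a concentration series in DMSO (0.5%). After 48 h more, MTT viability was read. Run in triplicate; IC50 by nonlinear regression.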

The subject of test [10] is HCT-116. Nature of the test: Synergistic antiproliferative activity against human HCT116 cells assessed as combination index at 10 uM after 48 hrs in presence of 100 uM laxaphycin A by MTT assay. It is filed as functional.
Test [11] has as its system HCT-116. Nature of the test: Synergistic antiproliferative activity against human HCT116 cells assessed as combination index at 1 uM after 48 hrs in presence of 10 uM laxaphycin A by MTT assay. It is filed as functional.
Test [12] has as its system HCT-116. Nature of the test: Synergistic antiproliferative activity against human HCT116 cells assessed as combination index at 3.2 uM after 48 hrs in presence of 0.32 uM laxaphycin B4 by MTT assay. It is filed as functional.
The test system of test [13] is HCT-116. As to the kind of experiment: Synergistic antiproliferative activity against human HCT116 cells assessed as combination index at 1 uM after 48 hrs in presence of 0.1 uM laxaphycin B4 by MTT assay. It is filed as functional.
Test [14] has as its system HCT-116. Nature of the test: Synergistic antiproliferative activity against human HCT116 cells assessed as combination index at 100 uM after 48 hrs in presence of 10 uM laxaphycin B4 by MTT assay. It is filed as functional.
Test [15] deals with HCT-116. Nature of the test: Synergistic antiproliferative activity against human HCT116 cells assessed as combination index at 1 uM after 48 hrs in presence of 0.032 uM laxaphycin B4 by MTT assay. It is filed as functional.
Test [16] deals with HCT-116. Nature of the test: Synergistic antiproliferative activity against human HCT116 cells assessed as combination index at 3.2 uM after 48 hrs in presence of 0.1 uM laxaphycin B4 by MTT assay. It is filed as functional.
The test system of test [17] is HCT-116. Nature of the test: Synergistic antiproliferative activity against human HCT116 cells assessed as combination index at 32 uM after 48 hrs in presence of 1 uM laxaphycin B4 by MTT assay. It is filed as functional.
Test [18] deals with HCT-116. As to the kind of experiment: Synergistic antiproliferative activity against human HCT116 cells assessed as combination index at 320 uM after 48 hrs in presence of 32 uM laxaphycin B4 by MTT assay. It is filed as functional.
In test [19] the test system is HCT-116. As to the kind of experiment: Synergistic antiproliferative activity against human HCT116 cells assessed as combination index at 10 uM after 48 hrs in presence of 0.32 uM laxaphycin B4 by MTT assay. It is filed as functional.
Test [20] relates to HCT-116. As to the kind of experiment: Synergistic antiproliferative activity against human HCT116 cells assessed as combination index at 32 uM after 48 hrs in presence of 3.2 uM laxaphycin B4 by MTT assay. It is filed as functional.
The subject of test [21] is HCT-116. As to the kind of experiment: Synergistic antiproliferative activity against human HCT116 cells assessed as combination index at 10 uM after 48 hrs in presence of 1 uM laxaphycin B4 by MTT assay. It is filed as functional.

Starred links: 1 amine or outer side, 2 acyl side, 3 side chain; linkers in the order of their positions; H or OH if unused. Non-standard residues stand in square brackets, D forms with d. Residues, ends and D or L forms follow the SMILES beside them. dβ3hAhp = CCCCC[C@H](CC(=O)[*:2])N[*:1]; d(aIle) = CC[C@H](C)[C@@H](N)C(=O)O; Hyp = O=C(O)[C@@H]1C[C@@H](O)CN1; X1 = C/C=C(/N[*:1])C(=O)[*:2]; hSer = N[C@@H](CCO)C(=O)O

On to `CCCCCCC[C@@H]1CC(=O)N[C@@H](C(C)C)C(=O)N[C@H]([C@@H](O)C(C)C)C(=O)N[C@@H](CCO)C(=O)N[C@H]([C@@H](O)C(C)C)C(=O)N[C@@H](CCC(N)=O)C(=O)N(C)[C@@H]([C@@H](C)CC)C(=O)N[C@H]([C@@H](O)C(N)=O)C(=O)N[C@@H]([C@@H](C)O)C(=O)N2C[C@H](O)C[C@H]2C(=O)N[C@H](CC(C)C)C(=O)N[C@@H]([C@@H](C)O)C(=O)N1`, for which the CI is reported as 0.2909 in test [1]; 0.063 in test [2]; 0.029 in [3]; 0.0005 in test [4]; 0.0002 in test [5]; 0.2457 in test [6]. In addition, the CI is given as 0.121 in test [7], 5.267 in test [8], 0.0001 in [10] and 0.1157 in test [11]. Besides, half-maximal inhibition in test [9] (IC50) was put at 1.7 µM.
Take `C/C=C1/NC(=O)[C@H](CCO)NC(=O)C[C@@H](CCCCC)NC(=O)CNC(=O)[C@H](CC(C)C)NC(=O)[C@@H]([C@@H](C)CC)NC(=O)[C@H]([C@@H](C)CC)NC(=O)[C@@H](CC(C)C)NC(=O)[C@@H](Cc2ccccc2)NC(=O)[C@H](CCO)NC(=O)[C@@H]2C[C@@H](O)CN2C1=O` [LAXAPHYCIN A] (cyclo(G[dβ3hAhp][hSer][X1][Hyp][hSer][dF][dL]I[d(aIle)]L)): the CI is 0.2909 in test [12]; 0.2457 in test [13]; 0.0001 in [14]; 5.267 in test [15]; 0.121 in [16]; 0.029 in [17]. The CI turned out to be 0.0002 in [18], 0.063 in test [19], 0.0005 in [20] and 0.1157 in test [21]. Besides, it took 23 µM to reach half-maximal inhibition in test [9] (IC50).
On to `C/C=C1/NC(=O)[C@H](CCO)NC(=O)C[C@@H](CCCCC)NC(=O)CNC(=O)[C@H](CC(C)C)NC(=O)[C@@H]([C@@H](C)CC)NC(=O)[C@H](C(C)C)NC(=O)[C@@H](CC(C)C)NC(=O)[C@@H](Cc2ccccc2)NC(=O)[C@H](CCO)NC(=O)[C@@H]2C[C@@H](O)CN2C1=O` (cyclo(G[dβ3hAhp][hSer][X1][Hyp][hSer][dF][dL]V[d(aIle)]L)), for which the IC50 in test [9] worked out at 29 µM.

For orientation: IC50 means the concentration needed to halve the response being measured. Higher therefore signals lower potency.

The values above are taken from ChEMBL document CHEMBL4219191, “Discovery of new A- and B-type laxaphycins with synergistic anticancer activity” (Bioorg Med Chem, 2018).
